In ChEMBL document CHEMBL5058577, “EUbOPEN Chemogenomics Library 2 (Multiplex)” (2022):

Test system: Fibroblast
Assay: Multiplex assay against human fibroblast
Format: toxicity, cell-based
How it was run: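 Imaging took place on a CQ1 microscope at 37°C and 5% CO2 once compound had been added to live cells stained at seeding with Hoechst33342, BioTracker Green Microtubule Cytoskeleton Dye, MitoTracker Red and Annexin V Alexa Fluor 680. CellPathfinder machine-learning gating classed cells as Hoechst high-intensity objects or normal cells, classed normal cells as having healthy, pyknosed or fragmented nuclei, and classed pyknosed cells as mitotic or apoptotic. Tubulin, mitochondrial-mass and membrane-permeability phenotypes are per cents of the healthy-nucleus cells.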

[1] = 12 h, 1 µM, compound concentration 1 uM, replicate 1
[2] = 12 h, 1 µM, compound concentration 1 uM, replicate 2
[3] = 12 h, 10 µM, compound concentration 10 uM, replicate 1
[4] = 12 h, 10 µM, compound concentration 10 uM, replicate 2
[5] = 24 h, 1 µM, compound concentration 1 uM, replicate 1
[6] = 24 h, 1 µM, compound concentration 1 uM, replicate 2
[7] = 24 h, 10 µM, compound concentration 10 uM, replicate 1
[8] = 24 h, 10 µM, compound concentration 10 uM, replicate 2
[9] = 48 h, 1 µM, compound concentration 1 uM, replicate 1
[10] = 48 h, 1 µM, compound concentration 1 uM, replicate 2
[11] = 48 h, 10 µM, compound concentration 10 uM, replicate 1
[12] = 48 h, 10 µM, compound concentration 10 uM, replicate 2

Cc1nc2ccc(Oc3ccc(F)cc3)cc2c(=O)n1C[C@H]1CCCN(C(C)C)C1.Cl
Population Apoptotic (%) [1]: 34% | Population Fragmented Nuclei (%) [1]: 19% | Population Healthy Nuclei (%) [1]: 67% | Population Hoechst High Intensity Objects (%) [1]: 5% | Population Membrane Permeable-Phenotype (%) [1]: 1% | Population Mitochondria Different-Phenotype (%) [1]: 4% | Population Mitotic Cells (%) [1]: 65% | Population Normal (%) [1]: 94% | Population Pyknosed Nuclei (%) [1]: 13% | Population Tubulin-Different-Phenotype (%) [1]: 31% | Total Cell Count [1]: 184 | Population Apoptotic (%) [2]: 44% | Population Fragmented Nuclei (%) [2]: 24% | Population Healthy Nuclei (%) [2]: 47% | Population Hoechst High Intensity Objects (%) [2]: 9% | Population Membrane Permeable-Phenotype (%) [2]: 21% | Population Mitochondria Different-Phenotype (%) [2]: 8% | Population Mitotic Cells (%) [2]: 55% | Population Normal (%) [2]: 90% | Population Pyknosed Nuclei (%) [2]: 29% | Population Tubulin-Different-Phenotype (%) [2]: 70% | Total Cell Count [2]: 111 | Population Apoptotic (%) [3]: 53% | Population Fragmented Nuclei (%) [3]: 19% | Population Healthy Nuclei (%) [3]: 61% | Population Hoechst High Intensity Objects (%) [3]: 4% | Population Membrane Permeable-Phenotype (%) [3]: 1% | Population Mitochondria Different-Phenotype (%) [3]: 22% | Population Mitotic Cells (%) [3]: 46% | Population Normal (%) [3]: 95% | Population Pyknosed Nuclei (%) [3]: 19% | Population Tubulin-Different-Phenotype (%) [3]: 88% | Total Cell Count [3]: 241 | Population Apoptotic (%) [4]: 61% | Population Fragmented Nuclei (%) [4]: 36% | Population Healthy Nuclei (%) [4]: 44% | Population Hoechst High Intensity Objects (%) [4]: 3% | Population Membrane Permeable-Phenotype (%) [4]: 5% | Population Mitochondria Different-Phenotype (%) [4]: 25% | Population Mitotic Cells (%) [4]: 38% | Population Normal (%) [4]: 96% | Population Tubulin-Different-Phenotype (%) [4]: 80% | Total Cell Count [4]: 205 | Population Apoptotic (%) [5]: 66% | Population Fragmented Nuclei (%) [5]: 17% | Population Healthy Nuclei (%) [5]: 68% | Population Hoechst High Intensity Objects (%) [5]: 3% | Population Membrane Permeable-Phenotype (%) [5]: 1% | Population Mitochondria Different-Phenotype (%) [5]: 6% | Population Mitotic Cells (%) [5]: 33% | Population Normal (%) [5]: 96% | Population Pyknosed Nuclei (%) [5]: 13% | Population Tubulin-Different-Phenotype (%) [5]: 30% | Total Cell Count [5]: 186 | Population Apoptotic (%) [6]: 38% | Population Fragmented Nuclei (%) [6]: 29% | Population Healthy Nuclei (%) [6]: 50% | Population Hoechst High Intensity Objects (%) [6]: 7% | Population Membrane Permeable-Phenotype (%) [6]: 19% | Population Mitochondria Different-Phenotype (%) [6]: 17% | Population Mitotic Cells (%) [6]: 61% | Population Normal (%) [6]: 92% | Population Pyknosed Nuclei (%) [6]: 20% | Population Tubulin-Different-Phenotype (%) [6]: 73% | Total Cell Count [6]: 112 | Population Apoptotic (%) [7]: 67% | Population Fragmented Nuclei (%) [7]: 27% | Population Healthy Nuclei (%) [7]: 58% | Population Hoechst High Intensity Objects (%) [7]: 3% | Population Membrane Permeable-Phenotype (%) [7]: 0% | Population Mitochondria Different-Phenotype (%) [7]: 27% | Population Mitotic Cells (%) [7]: 32% | Population Normal (%) [7]: 96% | Population Pyknosed Nuclei (%) [7]: 13% | Population Tubulin-Different-Phenotype (%) [7]: 84% | Total Cell Count [7]: 290 | Population Apoptotic (%) [8]: 54% | Population Fragmented Nuclei (%) [8]: 30% | Population Healthy Nuclei (%) [8]: 52% | Population Hoechst High Intensity Objects (%) [8]: 6% | Population Membrane Permeable-Phenotype (%) [8]: 1% | Population Mitochondria Different-Phenotype (%) [8]: 29% | Population Mitotic Cells (%) [8]: 45% | Population Normal (%) [8]: 93% | Population Pyknosed Nuclei (%) [8]: 17% | Population Tubulin-Different-Phenotype (%) [8]: 87% | Total Cell Count [8]: 187 | Population Apoptotic (%) [9]: 66% | Population Fragmented Nuclei (%) [9]: 25% | Population Healthy Nuclei (%) [9]: 66% | Population Hoechst High Intensity Objects (%) [9]: 3% | Population Membrane Permeable-Phenotype (%) [9]: 0% | Population Mitochondria Different-Phenotype (%) [9]: 2% | Population Mitotic Cells (%) [9]: 33% | Population Normal (%) [9]: 96% | Population Pyknosed Nuclei (%) [9]: 8% | Population Tubulin-Different-Phenotype (%) [9]: 33% | Total Cell Count [9]: 184 | Population Apoptotic (%) [10]: 42% | Population Fragmented Nuclei (%) [10]: 36% | Population Healthy Nuclei (%) [10]: 44% | Population Hoechst High Intensity Objects (%) [10]: 5% | Population Membrane Permeable-Phenotype (%) [10]: 6% | Population Mitochondria Different-Phenotype (%) [10]: 13% | Population Mitotic Cells (%) [10]: 57% | Population Normal (%) [10]: 94% | Population Pyknosed Nuclei (%) [10]: 19% | Population Tubulin-Different-Phenotype (%) [10]: 68% | Total Cell Count [10]: 105 | Population Apoptotic (%) [11]: 66% | Population Fragmented Nuclei (%) [11]: 23% | Population Healthy Nuclei (%) [11]: 65% | Population Hoechst High Intensity Objects (%) [11]: 9% | Population Membrane Permeable-Phenotype (%) [11]: 0% | Population Mitochondria Different-Phenotype (%) [11]: 20% | Population Mitotic Cells (%) [11]: 33% | Population Normal (%) [11]: 90% | Population Pyknosed Nuclei (%) [11]: 10% | Population Tubulin-Different-Phenotype (%) [11]: 85% | Total Cell Count [11]: 290 | Population Apoptotic (%) [12]: 68% | Population Fragmented Nuclei (%) [12]: 33% | Population Healthy Nuclei (%) [12]: 53% | Population Hoechst High Intensity Objects (%) [12]: 3% | Population Membrane Permeable-Phenotype (%) [12]: 2% | Population Mitochondria Different-Phenotype (%) [12]: 19% | Population Mitotic Cells (%) [12]: 32% | Population Normal (%) [12]: 96% | Population Pyknosed Nuclei (%) [12]: 12% | Total Cell Count [12]: 201
